Measurements taken from ChEMBL document CHEMBL5303300, “EUbOPEN Chemogenomics Library - Multiplex” (2023).
“And” between values parts separate entries of the source, which are not always exact repeats. Equal entries are not always repeated.

What was measured:
Format in all cases: toxicity, cell-based
Fibroblast = assay: Multiplex assay against human fibroblast; conditions: number of replicates 2
Procedure, shortened: (§1)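 On a CQ1 microscope at 37°C and 5% CO2, live cells were imaged after compound addition. They had been stained at seeding with Hoechst33342, BioTracker Green Microtubule Cytoskeleton Dye, MitoTracker Red and Annexin V Alexa Fluor 680. CellPathfinder machine-learning gating assigned cells to Hoechst high-intensity objects or normal cells, normal cells to healthy, pyknosed or fragmented nuclei, and pyknosed cells to mitotic or apoptotic. Tubulin, mitochondrial-mass and membrane-permeability phenotypes are per cents of healthy-nucleus cells.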

HEK-293T = assay: Multiplex assay against HEK293T; conditions: human, number of replicates 2; procedure, shortened: as §1
U2OS = assay: Multiplex assay against U2OS; conditions: human, number of replicates 2; procedure, shortened: as §1
[1] = 12 h, 1 µM, compound concentration 1 uM
[2] = 12 h, 10 µM, compound concentration 10 uM
[3] = 24 h, 1 µM, compound concentration 1 uM
[4] = 24 h, 10 µM, compound concentration 10 uM
[5] = 48 h, 1 µM, compound concentration 1 uM
[6] = 48 h, 10 µM, compound concentration 10 uM

## Cn1cc(-c2ccc(N(C(=O)NCc3ccccc3)[C@H]3CC[C@H](Nc4ccc(C#N)cn4)CC3)cc2)ccc1=O
Fibroblast; [1]
  Population Apoptotic (%): 46%
  Population Fragmented Nuclei (%): 8% and 18%
  Population Healthy Nuclei (%): 72% and 60%
  Population Hoechst High Intensity Objects (%): 0%
  Population Membrane Permeable-Phenotype (%): 6%
  Population Mitochondria Different-Phenotype (%): 1% and 2%
  Population Mitotic Cells (%): 53%
  Population Normal (%): 100%
  Population Pyknosed Nuclei (%): 19% and 21%
  Population Tubulin-Different-Phenotype (%): 9% and 11%
  Total Cell Count: 155 and 181
Fibroblast; [2]
  Population Apoptotic (%): 39% and 40%
  Population Fragmented Nuclei (%): 8% and 9%
  Population Healthy Nuclei (%): 55% and 72%
  Population Hoechst High Intensity Objects (%): 0%
  Population Membrane Permeable-Phenotype (%): 16% and 14%
  Population Mitochondria Different-Phenotype (%): 3%
  Population Mitotic Cells (%): 60% and 59%
  Population Normal (%): 99%
  Population Pyknosed Nuclei (%): 36% and 18%
  Population Tubulin-Different-Phenotype (%): 75% and 55%
  Total Cell Count: 249 and 273
Fibroblast; [3]
  Population Apoptotic (%): 38% and 48%
  Population Fragmented Nuclei (%): 12% and 15%
  Population Healthy Nuclei (%): 73% and 64%
  Population Hoechst High Intensity Objects (%): 0%
  Population Membrane Permeable-Phenotype (%): 4% and 7%
  Population Mitochondria Different-Phenotype (%): 0% and 1%
  Population Mitotic Cells (%): 61% and 51%
  Population Normal (%): 99%
  Population Pyknosed Nuclei (%): 14% and 20%
  Population Tubulin-Different-Phenotype (%): 11%
  Total Cell Count: 149 and 180
Fibroblast; [4]
  Population Apoptotic (%): 54% and 81%
  Population Fragmented Nuclei (%): 10%
  Population Healthy Nuclei (%): 44% and 47%
  Population Hoechst High Intensity Objects (%): 0%
  Population Membrane Permeable-Phenotype (%): 18%
  Population Mitochondria Different-Phenotype (%): 7% and 5%
  Population Mitotic Cells (%): 45% and 18%
  Population Normal (%): 99%
  Population Pyknosed Nuclei (%): 44% and 42%
  Population Tubulin-Different-Phenotype (%): 79% and 63%
  Total Cell Count: 231 and 271
Fibroblast; [5]
  Population Apoptotic (%): 76% and 60%
  Population Fragmented Nuclei (%): 17% and 16%
  Population Healthy Nuclei (%): 68%
  Population Hoechst High Intensity Objects (%): 0%
  Population Membrane Permeable-Phenotype (%): 5% and 2%
  Population Mitochondria Different-Phenotype (%): 0%
  Population Mitotic Cells (%): 23% and 39%
  Population Normal (%): 100%
  Population Pyknosed Nuclei (%): 13% and 15%
  Population Tubulin-Different-Phenotype (%): 8% and 5%
  Total Cell Count: 154 and 186
Fibroblast; [6]
  Population Apoptotic (%): 71% and 83%
  Population Fragmented Nuclei (%): 8% and 15%
  Population Healthy Nuclei (%): 36% and 28%
  Population Hoechst High Intensity Objects (%): 0% and 1%
  Population Membrane Permeable-Phenotype (%): 26% and 22%
  Population Mitochondria Different-Phenotype (%): 8% and 2%
  Population Mitotic Cells (%): 28% and 16%
  Population Normal (%): 99% and 98%
  Population Pyknosed Nuclei (%): 54% and 56%
  Population Tubulin-Different-Phenotype (%): 78% and 65%
  Total Cell Count: 233 and 237
HEK-293T; [1]
  Population Apoptotic (%): 40% and 44%
  Population Fragmented Nuclei (%): 3% and 2%
  Population Healthy Nuclei (%): 83% and 84%
  Population Hoechst High Intensity Objects (%): 5%
  Population Membrane Permeable-Phenotype (%): 2% and 3%
  Population Mitochondria Different-Phenotype (%): 19% and 9%
  Population Mitotic Cells (%): 59% and 55%
  Population Normal (%): 94%
  Population Pyknosed Nuclei (%): 12%
  Population Tubulin-Different-Phenotype (%): 52% and 40%
  Total Cell Count: 571 and 680
HEK-293T; [2]
  Population Apoptotic (%): 52% and 47%
  Population Fragmented Nuclei (%): 12% and 6%
  Population Healthy Nuclei (%): 71% and 78%
  Population Hoechst High Intensity Objects (%): 8% and 10%
  Population Membrane Permeable-Phenotype (%): 8% and 3%
  Population Mitochondria Different-Phenotype (%): 54% and 57%
  Population Mitotic Cells (%): 47% and 52%
  Population Normal (%): 91% and 89%
  Population Pyknosed Nuclei (%): 16% and 15%
  Population Tubulin-Different-Phenotype (%): 92% and 93%
  Total Cell Count: 474 and 388
HEK-293T; [3]
  Population Apoptotic (%): 35% and 31%
  Population Fragmented Nuclei (%): 5% and 4%
  Population Healthy Nuclei (%): 86%
  Population Hoechst High Intensity Objects (%): 8% and 6%
  Population Membrane Permeable-Phenotype (%): 2% and 5%
  Population Mitochondria Different-Phenotype (%): 5% and 4%
  Population Mitotic Cells (%): 65% and 68%
  Population Normal (%): 91% and 93%
  Population Pyknosed Nuclei (%): 7% and 8%
  Population Tubulin-Different-Phenotype (%): 33% and 30%
  Total Cell Count: 908 and 972
HEK-293T; [4]
  Population Apoptotic (%): 55% and 37%
  Population Fragmented Nuclei (%): 4% and 9%
  Population Healthy Nuclei (%): 86% and 77%
  Population Hoechst High Intensity Objects (%): 12% and 11%
  Population Membrane Permeable-Phenotype (%): 3% and 7%
  Population Mitochondria Different-Phenotype (%): 42% and 52%
  Population Mitotic Cells (%): 44% and 62%
  Population Normal (%): 87% and 88%
  Population Pyknosed Nuclei (%): 9% and 12%
  Population Tubulin-Different-Phenotype (%): 91% and 90%
  Total Cell Count: 478 and 532
HEK-293T; [5]
  Population Apoptotic (%): 9% and 8%
  Population Fragmented Nuclei (%): 10% and 11%
  Population Healthy Nuclei (%): 85%
  Population Hoechst High Intensity Objects (%): 9%
  Population Membrane Permeable-Phenotype (%): 6%
  Population Mitochondria Different-Phenotype (%): 1% and 0%
  Population Mitotic Cells (%): 90% and 91%
  Population Normal (%): 90%
  Population Pyknosed Nuclei (%): 3%
  Population Tubulin-Different-Phenotype (%): 14% and 16%
  Total Cell Count: 2214 and 2329
HEK-293T; [6]
  Population Apoptotic (%): 43% and 56%
  Population Fragmented Nuclei (%): 7% and 3%
  Population Healthy Nuclei (%): 79% and 86%
  Population Hoechst High Intensity Objects (%): 10% and 13%
  Population Membrane Permeable-Phenotype (%): 5% and 2%
  Population Mitochondria Different-Phenotype (%): 39% and 30%
  Population Mitotic Cells (%): 56% and 43%
  Population Normal (%): 89% and 86%
  Population Pyknosed Nuclei (%): 12% and 9%
  Population Tubulin-Different-Phenotype (%): 74% and 66%
  Total Cell Count: 578 and 533
U2OS; [1]
  Population Apoptotic (%): 50% and 60%
  Population Healthy Nuclei (%): 48% and 86%
  Population Hoechst High Intensity Objects (%): 0%
  Population Membrane Permeable-Phenotype (%): 0% and 3%
  Population Mitochondria Different-Phenotype (%): 5% and 3%
  Population Mitotic Cells (%): 50% and 39%
  Population Normal (%): 100%
  Population Pyknosed Nuclei (%): 14% and 12%
  Population Tubulin-Different-Phenotype (%): 55% and 75%
U2OS; [2]
  Population Apoptotic (%): 93% and 59%
  Population Fragmented Nuclei (%): 16% and 12%
  Population Healthy Nuclei (%): 41% and 57%
  Population Hoechst High Intensity Objects (%): 0%
  Population Membrane Permeable-Phenotype (%): 20% and 21%
  Population Mitochondria Different-Phenotype (%): 33% and 16%
  Population Normal (%): 100% and 99%
  Population Pyknosed Nuclei (%): 41% and 30%
  Population Tubulin-Different-Phenotype (%): 40% and 48%
U2OS; [3]
  Population Apoptotic (%): 66% and 60%
  Population Healthy Nuclei (%): 40% and 87%
  Population Hoechst High Intensity Objects (%): 0%
  Population Membrane Permeable-Phenotype (%): 0% and 3%
  Population Mitochondria Different-Phenotype (%): 0% and 1%
  Population Mitotic Cells (%): 33% and 40%
  Population Normal (%): 100% and 99%
  Population Pyknosed Nuclei (%): 19% and 9%
  Population Tubulin-Different-Phenotype (%): 63% and 79%
U2OS; [4]
  Population Apoptotic (%): 90% and 75%
  Population Fragmented Nuclei (%): 8% and 11%
  Population Healthy Nuclei (%): 31%
  Population Hoechst High Intensity Objects (%): 0%
  Population Membrane Permeable-Phenotype (%): 36% and 21%
  Population Mitochondria Different-Phenotype (%): 27% and 46%
  Population Mitotic Cells (%): 9% and 24%
  Population Normal (%): 100% and 99%
  Population Pyknosed Nuclei (%): 60% and 56%
  Population Tubulin-Different-Phenotype (%): 36% and 69%
U2OS; [5]
  Population Apoptotic (%): 85% and 68%
  Population Healthy Nuclei (%): 65% and 88%
  Population Hoechst High Intensity Objects (%): 0%
  Population Membrane Permeable-Phenotype (%): 2% and 1%
  Population Mitochondria Different-Phenotype (%): 0%
  Population Mitotic Cells (%): 14% and 31%
  Population Normal (%): 100%
  Population Pyknosed Nuclei (%): 11% and 8%
  Population Tubulin-Different-Phenotype (%): 70% and 85%
U2OS; [6]
  Population Apoptotic (%): 78% and 88%
  Population Fragmented Nuclei (%): 30% and 10%
  Population Healthy Nuclei (%): 23% and 24%
  Population Hoechst High Intensity Objects (%): 0% and 2%
  Population Membrane Permeable-Phenotype (%): 40% and 37%
  Population Mitochondria Different-Phenotype (%): 40% and 37%
  Population Mitotic Cells (%): 21% and 11%
  Population Normal (%): 100% and 97%
  Population Pyknosed Nuclei (%): 45% and 65%
  Population Tubulin-Different-Phenotype (%): 40% and 52%
